The source made the active and inactive calls. No cut-off for these calls is given here.
How the values were obtained:
[1] = system: C6; assay: Cytotoxicity against rat C6 cells assessed as reduction in cell viability after 24 hrs by MTT assay; type: cell-based; settings: C6, 24 h
Procedure, shortened: (§1)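 C6 or BV2 cells seeded at 1–5×10^5 per well; after 12 h exposed to 0, 6.25, 12.5, 25, 50 or 100 μM (final, DMSO <0.4%) for 24 h. MTT added for 4 h, dissolved in DMSO, read at 570 nm. IC50 as mean of three independent experiments run in triplicate.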

[2] = system: BV-2; assay: Cytotoxicity against mouse BV-2 cells assessed as reduction in cell viability after 24 hrs by MTT assay; type: cell-based; settings: BV-2, 24 h; procedure, shortened: as §1
[3] = system: C6; assay: Inhibition of LPS-induced NO production in rat C6 cells incubated for 24 hrs by Griess reagent based assay; type: functional, cell-based; settings: C6, 24 h
Procedure, shortened: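 C6 cells at 5×10^5 cells/mL, LPS 10 μg/mL plus compound at 2.5–40 μM final for 24 h. Nitrite measured with Griess reagent at 540 nm against a NaNO2 standard; IC50 from three repeats.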

[4] = Inhibition of LPS-induced NO production in mouse BV-2 cells incubated for 24 hrs by Griess reagent based assay; type: functional, cell-based; settings: BV-2, 24 h
Procedure, shortened: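 BV2 cells at 5×10^5 cells/mL, LPS 1 μg/mL plus compound at 2.5–40 μM final for 24 h. Supernatant nitrite measured with Griess reagent for 15 min at room temperature in the dark, 540 nm, against a NaNO2 standard curve; IC50 from three repeats.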

[5] = target: Prostaglandin G/H synthase 2 (Homo sapiens) (UniProt P35354); assay: Inhibition of human COX2 assessed as reduction in PGF2alpha formation using arachidonic acid as substrate incubated for 10 mins by ELISA
[6] = target: Prostaglandin G/H synthase 1 (Homo sapiens) (UniProt P23219); assay: Inhibition of human COX1 assessed as reduction in PGF2alpha formation using arachidonic acid as substrate incubated for 10 mins by ELISA
[7] = organism: Homo sapiens; assay: Selectivity index, ratio of IC50 for inhibition of human COX1 to IC50 for inhibition of human COX2
[8] = system: Mus musculus; assay: Antiinflammatory activity against LPS-induced hippocampal neuroinflammatory Kunming mouse model assessed as reduction in GFAP level in hippocampus at 50 mg/kg, ip administered bid for 6 days by DAPI staining based microscopic method; type: functional, organism-based; settings: time 6.0 day
[9] = Induction of apoptosis in LPS-induced hippocampal neuroinflammatory Kunming mouse model at 50 mg/kg, ip administered bid for 6 days by Nissl staining based microscopic method; type: organism-based; settings: in vivo, 144 h, time 6 day
Procedure, shortened: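 Male Kunming mice (8 weeks, 20–25 g, n = 10/group) were anaesthetised with i.p. chloral hydrate, then given LPS (3 μL of 10 mg/mL) into the lateral ventricle at 0.5 μL/min; sham mice received 3 μL saline. Compound was then given i.p. at 50 mg/kg in saline with 1% methyl cellulose for six consecutive days. Behaviour and deaths were recorded, and hippocampal slices were Nissl-stained.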

Chain of Prostaglandin G/H synthase 2 (Homo sapiens) (P35354 whole entry, looked up): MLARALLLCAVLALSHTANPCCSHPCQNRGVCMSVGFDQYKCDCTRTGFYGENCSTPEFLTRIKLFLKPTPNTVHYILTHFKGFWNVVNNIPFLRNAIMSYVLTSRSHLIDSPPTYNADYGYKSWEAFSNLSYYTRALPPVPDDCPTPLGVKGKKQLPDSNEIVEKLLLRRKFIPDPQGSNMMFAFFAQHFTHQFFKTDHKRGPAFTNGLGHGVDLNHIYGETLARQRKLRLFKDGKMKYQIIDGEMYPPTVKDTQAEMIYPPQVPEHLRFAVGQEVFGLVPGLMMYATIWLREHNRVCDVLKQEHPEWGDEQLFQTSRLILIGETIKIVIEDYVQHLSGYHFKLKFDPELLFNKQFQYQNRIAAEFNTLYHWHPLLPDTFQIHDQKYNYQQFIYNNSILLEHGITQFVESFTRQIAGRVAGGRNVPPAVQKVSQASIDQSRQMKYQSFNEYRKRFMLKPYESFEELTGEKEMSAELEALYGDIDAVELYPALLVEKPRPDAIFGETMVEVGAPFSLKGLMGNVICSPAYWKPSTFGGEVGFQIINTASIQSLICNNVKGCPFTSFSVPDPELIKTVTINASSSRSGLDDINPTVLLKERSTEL

Row | Compound | IC50 [1] | IC50 [2] | IC50 [3] | IC50 [4] | IC50 [5] | IC50 [6] | Ratio IC50 [7] | Activity [8] | Activity [9]
1 | CN(C)c1ccccc1C(=O)NCCc1c[nH]c2ccccc12 | > 100 µM | > 100 µM | > 40 µM | 22.9 µM | > 40 µM | – | – | – | –
2 | O=C(NCCc1c[nH]c2ccccc12)c1cc(Cl)ccc1O | > 100 µM | > 100 µM | > 40 µM | > 40 µM | 10.4 µM | > 40 µM | – | – | –
3 | O=C(NCCc1c[nH]c2ccccc12)c1cc2ccccc2cc1O | > 100 µM | > 100 µM | 13.2 µM | 59 µM | 2.18 µM | 39.2 µM | 18 | – | –
4 | Cc1cccc(Nc2ccccc2C(=O)NCCc2c[nH]c3ccc(O)cc23)c1C | 80.5 µM | 56.4 µM | – | – | 1.4 µM | – | – | – | –
5 | O=C(O)c1ccccc1O [SALICYLIC ACID] | – | – | – | – | > 40 µM | > 40 µM | – | Active | Toxic
6 | O=C(NCCc1c[nH]c2ccccc12)c1ccc(F)cc1O | > 100 µM | > 100 µM | > 40 µM | > 40 µM | > 40 µM | > 40 µM | – | – | –
7 | Cc1ccc2[nH]cc(CCNC(=O)c3ccccc3Nc3cccc(Cl)c3C)c2c1 | 66.1 µM | 73.7 µM | – | – | 9.72 µM | – | – | – | –
8 | O=C(NCCc1c[nH]c2ccc(O)cc12)c1ccccc1O | > 100 µM | > 100 µM | > 40 µM | > 40 µM | 0.8 µM | 1.74 µM | 2.18 | – | –
9 | Cc1ccc2[nH]cc(CCNC(=O)c3ccccc3O)c2c1 | > 100 µM | > 100 µM | > 40 µM | > 40 µM | > 40 µM | > 40 µM | – | – | –
10 | Cc1ccc2[nH]cc(CCNC(=O)c3ccccc3Nc3ccccc3)c2c1 | 87.9 µM | 64.6 µM | – | – | 1.47 µM | 27 µM | 18.4 | – | –
11 | Cc1ccc(O)c(C(=O)NCCc2c[nH]c3ccccc23)c1 | > 100 µM | > 100 µM | > 40 µM | > 40 µM | > 40 µM | > 40 µM | – | – | –
12 | CN(C)c1ccccc1C(=O)NCCc1c[nH]c2ccc(O)cc12 | > 100 µM | > 100 µM | > 40 µM | > 40 µM | 0.57 µM | – | – | – | –
